Experiments:
Type in all cases: toxicity, cell-based
Fibroblast = assay: Incucyte cell viability with human fibroblast; details: 10 µM, compound concentration 10 uM; further: filed as whole numbers so only -1 and 0 and 1 occur
U2OS [1] = assay: Incucyte cell viability with U2OS; details: human, 10 µM, compound concentration 10 uM; further: filed as whole numbers so only -1 and 0 and 1 occur
HEK-293T = assay: Incucyte cell viability with HEK293T; details: human, 10 µM, compound concentration 10 uM; further: filed as whole numbers so only -1 and 0 and 1 occur
U2OS [2] = assay: Multiplex assay against U2OS; details: human
Summary of the method: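 At seeding, live cells were stained with Hoechst33342, BioTracker Green Microtubule Cytoskeleton Dye, MitoTracker Red and Annexin V Alexa Fluor 680. After compound addition they were imaged on a CQ1 microscope at 37°C and 5% CO2, and CellPathfinder machine-learning gating sorted them into Hoechst high-intensity objects or normal cells, with normal cells further split into healthy, pyknosed or fragmented nuclei and pyknosed cells into mitotic or apoptotic. Tubulin, mitochondrial-mass and membrane-permeability phenotypes are given as per cents of cells with healthy nuclei.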

[3] = 0 h, replicate number 2, timepoint 0 hours
[4] = 6 h, replicate number 1, timepoint 6 hours
[5] = 12 h, replicate number 1, timepoint 12 hours
[6] = 18 h, replicate number 1, timepoint 18 hours
[7] = 24 h, replicate number 1, timepoint 24 hours
[8] = 12 h, 1 µM, compound concentration 1 uM, replicate 1
[9] = 12 h, 1 µM, compound concentration 1 uM, replicate 2
[10] = 12 h, 10 µM, compound concentration 10 uM, replicate 1
[11] = 12 h, 10 µM, compound concentration 10 uM, replicate 2
[12] = 24 h, 1 µM, compound concentration 1 uM, replicate 1
[13] = 24 h, 1 µM, compound concentration 1 uM, replicate 2
[14] = 24 h, 10 µM, compound concentration 10 uM, replicate 1
[15] = 24 h, 10 µM, compound concentration 10 uM, replicate 2
[16] = 48 h, 1 µM, compound concentration 1 uM, replicate 1
[17] = 48 h, 1 µM, compound concentration 1 uM, replicate 2
[18] = 48 h, 10 µM, compound concentration 10 uM, replicate 1
[19] = 48 h, 10 µM, compound concentration 10 uM, replicate 2

In the case of `CC(=O)c1cc(-c2cc(C(=O)NC3CC3)ccc2C)c2ncccn12`, the “Growth Rate” value (Fibroblast; [3]) is reported as 1, the “Growth Rate” value (Fibroblast; [4]) is reported as 0 and the “Growth Rate” value (Fibroblast; [5]) is reported as 0. The “Growth Rate” value (Fibroblast; [6]) was 0, the “Growth Rate” value (Fibroblast; [7]) was 0 and the “Growth Rate” value (U2OS [1]; 0 h, replicate number 1, timepoint 0 hours) was 0. For the same compound, the “Growth Rate” value (U2OS [1]; [4]) was 0, the “Growth Rate” value (U2OS [1]; [5]) was 0 and the “Growth Rate” value (U2OS [1]; [6]) was 0. For the same compound, the “Growth Rate” value (U2OS [1]; [7]) was 0, the “Growth Rate” value (HEK-293T; [3]) was 1 and the “Growth Rate” value (HEK-293T; [4]) was 0. For the same compound, the “Growth Rate” value (HEK-293T; [5]) was 0, the “Growth Rate” value (HEK-293T; [6]) was 0 and the “Growth Rate” value (HEK-293T; [7]) was 0. The “Population Apoptotic (%)” value (U2OS [2]; [8]) was 42%, the “Population Fragmented Nuclei (%)” value (U2OS [2]; [8]) was 6% and the “Population Healthy Nuclei (%)” value (U2OS [2]; [8]) was 84%. For the same compound, the “Population Hoechst High Intensity Objects (%)” value (U2OS [2]; [8]) was 5%, the “Population Membrane Permeable-Phenotype (%)” value (U2OS [2]; [8]) was 9% and the “Population Mitochondria Different-Phenotype (%)” value (U2OS [2]; [8]) was 8%. For the same compound, the “Population Mitotic Cells (%)” value (U2OS [2]; [8]) was 57%, the “Population Normal (%)” value (U2OS [2]; [8]) was 94% and the “Population Pyknosed Nuclei (%)” value (U2OS [2]; [8]) was 8%. For the same compound, the “Population Tubulin-Different-Phenotype (%)” value (U2OS [2]; [8]) was 14%, the “Total Cell Count” value (U2OS [2]; [8]) was 108 and the “Population Apoptotic (%)” value (U2OS [2]; [9]) was 66%. For the same compound, the “Population Fragmented Nuclei (%)” value (U2OS [2]; [9]) was 8%, the “Population Healthy Nuclei (%)” value (U2OS [2]; [9]) was 85% and the “Population Hoechst High Intensity Objects (%)” value (U2OS [2]; [9]) was 7%. The “Population Membrane Permeable-Phenotype (%)” value (U2OS [2]; [9]) was 2%, the “Population Mitochondria Different-Phenotype (%)” value (U2OS [2]; [9]) was 7% and the “Population Mitotic Cells (%)” value (U2OS [2]; [9]) was 33%. The “Population Normal (%)” value (U2OS [2]; [9]) was 92%, the “Population Pyknosed Nuclei (%)” value (U2OS [2]; [9]) was 6% and the “Population Tubulin-Different-Phenotype (%)” value (U2OS [2]; [9]) was 19%. The “Total Cell Count” value (U2OS [2]; [9]) was 73, the “Population Apoptotic (%)” value (U2OS [2]; [10]) was 43% and the “Population Fragmented Nuclei (%)” value (U2OS [2]; [10]) was 7%. For the same compound, the “Population Healthy Nuclei (%)” value (U2OS [2]; [10]) was 79%, the “Population Hoechst High Intensity Objects (%)” value (U2OS [2]; [10]) was 6% and the “Population Membrane Permeable-Phenotype (%)” value (U2OS [2]; [10]) was 6%. For the same compound, the “Population Mitochondria Different-Phenotype (%)” value (U2OS [2]; [10]) was 9%, the “Population Mitotic Cells (%)” value (U2OS [2]; [10]) was 56% and the “Population Normal (%)” value (U2OS [2]; [10]) was 93%. The “Population Pyknosed Nuclei (%)” value (U2OS [2]; [10]) was 12%, the “Population Tubulin-Different-Phenotype (%)” value (U2OS [2]; [10]) was 16% and the “Total Cell Count” value (U2OS [2]; [10]) was 169. The “Population Apoptotic (%)” value (U2OS [2]; [11]) was 60%, the “Population Fragmented Nuclei (%)” value (U2OS [2]; [11]) was 11% and the “Population Healthy Nuclei (%)” value (U2OS [2]; [11]) was 84%. For the same compound, the “Population Hoechst High Intensity Objects (%)” value (U2OS [2]; [11]) was 4%, the “Population Membrane Permeable-Phenotype (%)” value (U2OS [2]; [11]) was 3% and the “Population Mitochondria Different-Phenotype (%)” value (U2OS [2]; [11]) was 8%. For the same compound, the “Population Mitotic Cells (%)” value (U2OS [2]; [11]) was 40%, the “Population Normal (%)” value (U2OS [2]; [11]) was 95% and the “Population Pyknosed Nuclei (%)” value (U2OS [2]; [11]) was 5%. For the same compound, the “Population Tubulin-Different-Phenotype (%)” value (U2OS [2]; [11]) was 17%, the “Total Cell Count” value (U2OS [2]; [11]) was 52 and the “Population Apoptotic (%)” value (U2OS [2]; [12]) was 43%. For the same compound, the “Population Fragmented Nuclei (%)” value (U2OS [2]; [12]) was 4%, the “Population Healthy Nuclei (%)” value (U2OS [2]; [12]) was 89% and the “Population Hoechst High Intensity Objects (%)” value (U2OS [2]; [12]) was 4%. The “Population Membrane Permeable-Phenotype (%)” value (U2OS [2]; [12]) was 6%, the “Population Mitochondria Different-Phenotype (%)” value (U2OS [2]; [12]) was 5% and the “Population Mitotic Cells (%)” value (U2OS [2]; [12]) was 56%. The “Population Normal (%)” value (U2OS [2]; [12]) was 96%, the “Population Pyknosed Nuclei (%)” value (U2OS [2]; [12]) was 6% and the “Population Tubulin-Different-Phenotype (%)” value (U2OS [2]; [12]) was 17%. For the same compound, the “Total Cell Count” value (U2OS [2]; [12]) was 111, the “Population Apoptotic (%)” value (U2OS [2]; [13]) was 0% and the “Population Fragmented Nuclei (%)” value (U2OS [2]; [13]) was 3%. The “Population Healthy Nuclei (%)” value (U2OS [2]; [13]) was 91%, the “Population Membrane Permeable-Phenotype (%)” value (U2OS [2]; [13]) was 3% and the “Population Mitochondria Different-Phenotype (%)” value (U2OS [2]; [13]) was 9%. For the same compound, the “Population Mitotic Cells (%)” value (U2OS [2]; [13]) was 100%, the “Population Normal (%)” value (U2OS [2]; [13]) was 95% and the “Population Pyknosed Nuclei (%)” value (U2OS [2]; [13]) was 5%. The “Population Tubulin-Different-Phenotype (%)” value (U2OS [2]; [13]) was 12%, the “Total Cell Count” value (U2OS [2]; [13]) was 70 and the “Population Apoptotic (%)” value (U2OS [2]; [14]) was 25%. The “Population Fragmented Nuclei (%)” value (U2OS [2]; [14]) was 15%, the “Population Healthy Nuclei (%)” value (U2OS [2]; [14]) was 66% and the “Population Hoechst High Intensity Objects (%)” value (U2OS [2]; [14]) was 2%. The “Population Membrane Permeable-Phenotype (%)” value (U2OS [2]; [14]) was 10%, the “Population Mitochondria Different-Phenotype (%)” value (U2OS [2]; [14]) was 5% and the “Population Mitotic Cells (%)” value (U2OS [2]; [14]) was 75%. The “Population Normal (%)” value (U2OS [2]; [14]) was 97%, the “Population Pyknosed Nuclei (%)” value (U2OS [2]; [14]) was 18% and the “Population Tubulin-Different-Phenotype (%)” value (U2OS [2]; [14]) was 17%. For the same compound, the “Total Cell Count” value (U2OS [2]; [14]) was 250, the “Population Apoptotic (%)” value (U2OS [2]; [15]) was 48% and the “Population Fragmented Nuclei (%)” value (U2OS [2]; [15]) was 11%. For the same compound, the “Population Healthy Nuclei (%)” value (U2OS [2]; [15]) was 63%, the “Population Membrane Permeable-Phenotype (%)” value (U2OS [2]; [15]) was 8% and the “Population Mitochondria Different-Phenotype (%)” value (U2OS [2]; [15]) was 12%. The “Population Mitotic Cells (%)” value (U2OS [2]; [15]) was 51%, the “Population Pyknosed Nuclei (%)” value (U2OS [2]; [15]) was 24% and the “Population Tubulin-Different-Phenotype (%)” value (U2OS [2]; [15]) was 18%. The “Total Cell Count” value (U2OS [2]; [15]) was 62, the “Population Apoptotic (%)” value (U2OS [2]; [16]) was 47% and the “Population Fragmented Nuclei (%)” value (U2OS [2]; [16]) was 3%. The “Population Healthy Nuclei (%)” value (U2OS [2]; [16]) was 91%, the “Population Hoechst High Intensity Objects (%)” value (U2OS [2]; [16]) was 2% and the “Population Membrane Permeable-Phenotype (%)” value (U2OS [2]; [16]) was 3%. For the same compound, the “Population Mitochondria Different-Phenotype (%)” value (U2OS [2]; [16]) was 9%, the “Population Mitotic Cells (%)” value (U2OS [2]; [16]) was 52% and the “Population Normal (%)” value (U2OS [2]; [16]) was 97%. For the same compound, the “Population Pyknosed Nuclei (%)” value (U2OS [2]; [16]) was 5%, the “Population Tubulin-Different-Phenotype (%)” value (U2OS [2]; [16]) was 21% and the “Total Cell Count” value (U2OS [2]; [16]) was 106. For the same compound, the “Population Apoptotic (%)” value (U2OS [2]; [17]) was 16%, the “Population Fragmented Nuclei (%)” value (U2OS [2]; [17]) was 2% and the “Population Hoechst High Intensity Objects (%)” value (U2OS [2]; [17]) was 3%. For the same compound, the “Population Membrane Permeable-Phenotype (%)” value (U2OS [2]; [17]) was 2%, the “Population Mitochondria Different-Phenotype (%)” value (U2OS [2]; [17]) was 20% and the “Population Mitotic Cells (%)” value (U2OS [2]; [17]) was 83%. The “Population Normal (%)” value (U2OS [2]; [17]) was 96%, the “Population Pyknosed Nuclei (%)” value (U2OS [2]; [17]) was 6% and the “Population Tubulin-Different-Phenotype (%)” value (U2OS [2]; [17]) was 23%. The “Total Cell Count” value (U2OS [2]; [17]) was 67, the “Population Apoptotic (%)” value (U2OS [2]; [18]) was 70% and the “Population Fragmented Nuclei (%)” value (U2OS [2]; [18]) was 16%. For the same compound, the “Population Healthy Nuclei (%)” value (U2OS [2]; [18]) was 60%, the “Population Hoechst High Intensity Objects (%)” value (U2OS [2]; [18]) was 7% and the “Population Membrane Permeable-Phenotype (%)” value (U2OS [2]; [18]) was 10%. The “Population Mitochondria Different-Phenotype (%)” value (U2OS [2]; [18]) was 6%, the “Population Mitotic Cells (%)” value (U2OS [2]; [18]) was 30% and the “Population Normal (%)” value (U2OS [2]; [18]) was 92%. The “Population Pyknosed Nuclei (%)” value (U2OS [2]; [18]) was 22%, the “Population Tubulin-Different-Phenotype (%)” value (U2OS [2]; [18]) was 16% and the “Total Cell Count” value (U2OS [2]; [18]) was 381. The “Population Apoptotic (%)” value (U2OS [2]; [19]) was 87%, the “Population Fragmented Nuclei (%)” value (U2OS [2]; [19]) was 14% and the “Population Healthy Nuclei (%)” value (U2OS [2]; [19]) was 73%. The “Population Hoechst High Intensity Objects (%)” value (U2OS [2]; [19]) was 4%, the “Population Membrane Permeable-Phenotype (%)” value (U2OS [2]; [19]) was 31% and the “Population Mitochondria Different-Phenotype (%)” value (U2OS [2]; [19]) was 29%. For the same compound, the “Population Mitotic Cells (%)” value (U2OS [2]; [19]) was 12%, the “Population Normal (%)” value (U2OS [2]; [19]) was 95% and the “Population Pyknosed Nuclei (%)” value (U2OS [2]; [19]) was 11%. For the same compound, the “Population Tubulin-Different-Phenotype (%)” value (U2OS [2]; [19]) was 35% and the “Total Cell Count” value (U2OS [2]; [19]) was 93.
